Assay results as given in ChEMBL document CHEMBL1124260, “Synthesis and antitumor activity of quaternary ellipticine glycosides, a series of novel and highly active antitumor agents” (1988).

Key:
[1] = tested on: Mus musculus; assay: Antitumor activity against ip implanted P388 leukemia in mouse after ip administration of 1.25 mg/kg for 5 days expressed as increase in mean life span; assay type: functional; conditions: 120 h, route intraperitoneal
Procedure, shortened: (§1)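 Saline-dissolved drug was given ip daily for 5 consecutive days, beginning 24 h post-transplant. ILS % was calculated from treated vs control mean survival time over an 80-day observation period.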

[2] = tested on: Mus musculus; assay: Effect on ip implanted syngeneic B16 melanoma by ip administration for 9 days at 5 mg/kg was measured as increase in mean life span; conditions: 216 h
[3] = tested on: Mus musculus; assay: Antitumor activity against ip implanted P388 leukemia in mouse after iv administration of 8 mg/kg for 5 days expressed as increase in mean life span; conditions: 120 h
[4] = tested on: Mus musculus; assay: Number of survivors out of 6 ip implanted sarcoma 180 leukemia mouse tested after 80 days at 40 mg/kg; assay type: functional; conditions: route intraperitoneal
Procedure, shortened: (§2)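 Drug dissolved and diluted in saline just before use, given ip for 5 consecutive days starting 24 h after implant. Six mice per dose. Survivors counted at 80 days; ILS % taken from mean survival time of treated vs control mice.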

[5] = tested on: Mus musculus; assay: Number of survivors out of 6 ip implanted EAC leukemia mouse tested after 80 days at 10 mg/kg; assay type: functional; conditions: route intraperitoneal; procedure, shortened: as §2
[6] = tested on: Mus musculus; assay: Antitumor activity against ip implanted P388 leukemia in mouse after iv administration of 16 mg/kg for 5 days expressed as increase in mean life span; conditions: 120 h
[7] = tested on: Mus musculus; assay: Antitumor activity against ip implanted P388 leukemia in mouse after ip administration of 40 mg/kg for 5 days expressed as increase in mean life span; assay type: functional; conditions: 120 h, route intraperitoneal; procedure, shortened: as §1
[8] = tested on: Mus musculus; assay: Number of survivors out of 6 ip implanted EAC leukemia mouse tested after 80 days at 40 mg/kg; assay type: functional; conditions: route intraperitoneal; procedure, shortened: as §2
[9] = tested on: Mus musculus; assay: Number of survivors out of 6 ip implanted P388 leukemia in mouse after ip administration of 5 mg/kg after 80 days; assay type: functional; conditions: route intraperitoneal
Procedure, shortened: (§3)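 P388 leukemia, 10^6 ascitic cells implanted ip in female BDF1 mice. Drug in saline given ip for 5 consecutive days from 24 h after transplant. Groups of six per dose level. Survivors/total recorded at the 80-day end of observation; ILS % from treated/control mean survival time.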

[10] = tested on: Mus musculus; assay: Effect on ip implanted EAC by ip administration for 5 days at 5 mg/kg was measured as increase in mean life span; assay type: functional; conditions: 120 h, route intraperitoneal
Procedure, shortened: (§4)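 Drug in 0.9% NaCl was given ip for 5 consecutive days from 24 h after inoculation. ILS % came from treated vs control mean survival time, followed for 80 days.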

[11] = tested on: Mus musculus; assay: Effect on ip implanted sarcoma 180 by ip administration for 5 days at 10 mg/kg was measured as increase in mean life span; assay type: functional; conditions: Sarcoma-180, ip, 120 h, route intraperitoneal
Procedure, shortened: (§5)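 Saline-dissolved drug was dosed ip daily for 5 consecutive days starting 24 h later. Readout was ILS % (mean survival time of treated vs control) over an 80-day observation.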

[12] = tested on: Mus musculus; assay: Number of survivors out of 6 ip implanted L1210 leukemia in mouse after ip administration of 20 mg/kg after 80 days; assay type: functional; conditions: route intraperitoneal
Procedure, shortened: (§6)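 Female BDF1 mice implanted ip with ascitic fluid holding 10^5 L1210 cells. Saline-dissolved drug given ip daily on days 1-5, starting 24 h after implant. Six mice per dose group, followed 80 days. Survivors/total counted at day 80; ILS % from mean survival time vs controls.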

[13] = tested on: Mus musculus; assay: Antitumor activity against ip implanted L1210 leukemia in mouse after iv administration of 16 mg/kg for 5 days expressed as increase in mean life span; conditions: 120 h
[14] = tested on: Mus musculus; assay: Effect on ip implanted syngeneic B16 melanoma by ip administration of 20 mg/kg for 9 days measured as increase in mean life span; conditions: 216 h
[15] = tested on: Mus musculus; assay: Number of survivors out of 6 ip implanted P388 leukemia in mouse after ip administration of 10 mg/kg after 80 days; assay type: functional; conditions: route intraperitoneal; procedure, shortened: as §3
[16] = tested on: Mus musculus; assay: Number of survivors out of 6 ip implanted L1210 leukemia in mouse after ip administration of 10 mg/kg after 80 days; assay type: functional; conditions: route intraperitoneal; procedure, shortened: as §6
[17] = tested on: Mus musculus; assay: Inhibition of sc implanted syngeneic colon 38 carcinoma by ip administration at 20 mg/kg on 1, 3, 5, 7, 9 days measured as inhibition ratio; assay type: functional; conditions: route subcutaneous
Procedure, shortened: (§7)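 Tumor homogenate (70 mg) implanted into the axillary region of female BDF1 mice. Drug dissolved in 0.9% NaCl and diluted with saline just before use, then given ip on days 1, 3, 5, 7 and 9. Tumor length and width were measured by caliper on day 20 after inoculation and converted to estimated weight. Result reported as treated vs control tumor weight, T/C %.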

[18] = tested on: Mus musculus; assay: Antitumor activity against ip implanted L1210 leukemia in mouse after ip administration of 10 mg/kg for 5 days expressed as increase in mean life span; assay type: functional; conditions: Mus musculus, L1210, ip, 120 h, route intraperitoneal
Procedure, shortened: (§8)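 Drug was dissolved in 0.9% NaCl, diluted just before use and given ip once daily for 5 consecutive days, starting 24 h after transplant. ILS % = mean survival time of treated vs control mice, observed for 80 days.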

[19] = tested on: Mus musculus; assay: Antitumor activity against ip implanted P388 leukemia in mouse after ip administration of 5 mg/kg for 5 days expressed as increase in mean life span; assay type: functional; conditions: 120 h, route intraperitoneal; procedure, shortened: as §1
[20] = tested on: Mus musculus; assay: Antitumor activity against ip implanted L1210 leukemia in mouse after iv administration of 8 mg/kg for 5 days expressed as increase in mean life span; conditions: 120 h
[21] = tested on: Mus musculus; assay: Number of survivors out of 6 ip implanted EAC leukemia mouse tested after 80 days at 20 mg/kg; assay type: functional; conditions: route intraperitoneal; procedure, shortened: as §2
[22] = tested on: Mus musculus; assay: Number of survivors out of 6 ip implanted L1210 leukemia mouse, tested after 80 days at 30 mg/kg; assay type: functional; conditions: route intraperitoneal; procedure, shortened: as §6
[23] = tested on: Mus musculus; assay: Number of survivors out of 6 ip implanted P388 leukemia in mouse after iv administration of 16 mg/kg after 80 days
[24] = tested on: Mus musculus; assay: Effect on ip implanted syngeneic B16 melanoma by ip administration for 9 days at 10 mg/kg was measured as increase in mean life span; conditions: 216 h
[25] = tested on: Mus musculus; assay: Antitumor activity against ip implanted L1210 leukemia in mouse after ip administration of 30 mg/kg for 5 days expressed as increase in mean life span; assay type: functional; conditions: Mus musculus, L1210, ip, 120 h, route intraperitoneal; procedure, shortened: as §8
[26] = tested on: Mus musculus; assay: Number of survivors out of 6 ip implanted P388 leukemia in mouse after ip administration of 20 mg/kg after 80 days; assay type: functional; conditions: route intraperitoneal; procedure, shortened: as §3
[27] = tested on: Mus musculus; assay: Effect on ip implanted sarcoma 180 by ip administration for 5 days at 40 mg/kg was measured as increase in mean life span; assay type: functional; conditions: Sarcoma-180, ip, 120 h, route intraperitoneal; procedure, shortened: as §5
[28] = tested on: Mus musculus; assay: Antitumor activity against ip implanted L1210 leukemia in mouse after ip administration of 1.25 mg/kg for 5 days expressed as increase in mean life span; assay type: functional; conditions: 120 h, route intraperitoneal; procedure, shortened: as §8
[29] = tested on: Mus musculus; assay: Effect on ip implanted syngeneic B16 melanoma by ip administration for 9 days at 2.5 mg/kg was measured as increase in mean life span; conditions: 216 h
[30] = tested on: Mus musculus; assay: Effect on ip implanted EAC by ip administration for 5 days at 40 mg/kg was measured as increase in mean life span; assay type: functional; conditions: 120 h, route intraperitoneal; procedure, shortened: as §4
[31] = tested on: Mus musculus; assay: Effect on ip implanted EAC by ip administration for 5 days at 10 mg/kg was measured as increase in mean life span; assay type: functional; conditions: 120 h, route intraperitoneal; procedure, shortened: as §4
[32] = tested on: Mus musculus; assay: Antitumor activity against ip implanted L1210 leukemia in mouse after ip administration of 20 mg/kg for 5 days expressed as increase in mean life span; assay type: functional; conditions: 120 h, route intraperitoneal; procedure, shortened: as §8
[33] = tested on: Mus musculus; assay: Antitumor activity against ip implanted P388 leukemia in mouse after ip administration of 10 mg/kg for 5 days expressed as increase in mean life span; assay type: functional; conditions: 120 h, route intraperitoneal; procedure, shortened: as §1
[34] = tested on: Mus musculus; assay: Inhibition of sc implanted syngeneic colon 38 carcinoma by ip administration at 30 mg/kg on 1, 3, 5, 7, 9 days measured as inhibition ratio; assay type: functional; conditions: route intraperitoneal; procedure, shortened: as §7
[35] = tested on: Mus musculus; assay: Effect on ip implanted EAC by ip administration for 5 days at 20 mg/kg was measured as increase in mean life span; assay type: functional; conditions: 120 h, route intraperitoneal; procedure, shortened: as §4
[36] = tested on: Mus musculus; assay: Effect on ip implanted sarcoma 180 by ip administration for 5 days at 20 mg/kg was measured as increase in mean life span; assay type: functional; conditions: Sarcoma-180, ip, 120 h, route intraperitoneal; procedure, shortened: as §5
[37] = tested on: Mus musculus; assay: Antitumor activity against ip implanted L1210 leukemia in mouse after ip administration of 40 mg/kg for 5 days expressed as increase in mean life span; assay type: functional; conditions: 120 h, route intraperitoneal; procedure, shortened: as §8
[38] = tested on: Mus musculus; assay: Antitumor activity against ip implanted P388 leukemia in mouse after ip administration of 20 mg/kg for 5 days expressed as increase in mean life span; assay type: functional; conditions: 120 h, route intraperitoneal; procedure, shortened: as §1
[39] = tested on: Mus musculus; assay: Antitumor activity against ip implanted L1210 leukemia in mouse after ip administration of 5 mg/kg for 5 days expressed as increase in mean life span; assay type: functional; conditions: Mus musculus, L1210, ip, 120 h, route intraperitoneal; procedure, shortened: as §8
[40] = tested on: Mus musculus; assay: Antitumor activity against ip implanted L1210 leukemia in mouse after ip administration of 60 mg/kg for 5 days expressed as increase in mean life span; assay type: functional; conditions: 120 h, route intraperitoneal; procedure, shortened: as §8
[41] = tested on: Mus musculus; assay: Number of survivors out of 6 ip implanted L1210 leukemia mouse tested after 80 days at 60 mg/kg; assay type: functional; conditions: route intraperitoneal; procedure, shortened: as §6

Cc1c2cc[n+]([C@@H]3O[C@H](CO)[C@H](O)[C@H]3O)cc2c(C)c2c1[nH]c1ccc(O)cc12.[Cl-]
ILS at 1.25 mg/kg [1]: 110%
ILS at 5 mg/kg [2]: 42%
ILS at 8 mg/kg [3]: 122%
Cures [4]: 2
Cures [5]: 2
ILS at 16 mg/kg [6]: > 417%
ILS at 40 mg/kg [7]: 112%
Cures [8]: 5
Cures [9]: 3
ILS at 5 mg/kg [10]: 125%
ILS at 10 mg/kg [11]: 69%
Cures [12]: 1
ILS at 16 mg/kg [13]: 168%
ILS at 20 mg/kg [14]: 52%
Cures [15]: 2
Cures [16]: 1
T/C [17]: 36%
ILS at 10 mg/kg [18]: > 272%
ILS at 5 mg/kg [19]: > 418%
ILS at 8 mg/kg [20]: 102%
Cures [21]: 3
Cures [22]: 4
Cures [23]: 2
ILS at 10 mg/kg [24]: 64%
ILS at 30 mg/kg [25]: > 682%
Cures [26]: 5
ILS at 40 mg/kg [27]: > 335%
ILS at 1.25 mg/kg [28]: 55%
ILS at 2.5 mg/kg [29]: 38%
ILS at 40 mg/kg [30]: > 501%
ILS at 10 mg/kg [31]: > 318%
ILS at 20 mg/kg [32]: > 244%
ILS at 10 mg/kg [33]: > 376%
T/C [34]: 2%
ILS at 20 mg/kg [35]: > 380%
ILS at 20 mg/kg [36]: > 318%
ILS at 40 mg/kg [37]: 59%
ILS at 20 mg/kg [38]: > 628%
ILS at 5 mg/kg [39]: 73%

CC(=O)OC1C(C)OC([n+]2ccc3c(C)c4[nH]c5ccc(O)cc5c4c(C)c3c2)C(OC(C)=O)C1OC(C)=O.[Br-] (stereo unspecified)
ILS at 60 mg/kg [40]: 89%
Cures [41]: 0
